How the values were obtained:
Type in all cases: functional
RXF 393 = assay: Growth inhibition of human RXF393 cells after 48 hrs by sulforhodamine B assay; conditions: RXF 393, 48 h
Procedure, shortened: (§1)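 NCI 60-human-tumor-cell-line panel, with compounds tested over a 5-log dose range. Values are taken from dose-response curves as log10 molar concentrations: GI50 is 50% net growth inhibition, TGI is total growth inhibition, and LC50 is 50% net cell death.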

DU-145 = assay: Growth inhibition of human DU145 cells after 48 hrs by sulforhodamine B assay; conditions: DU-145, 48 h; procedure, shortened: as §1
M14 = assay: Growth inhibition of human M14 cells after 48 hrs by sulforhodamine B assay; conditions: M14, 48 h; procedure, shortened: as §1
NCI-H23 = assay: Growth inhibition of human NCI-H23 cells after 48 hrs by sulforhodamine B assay; conditions: NCI-H23, 48 h; procedure, shortened: as §1
COLO 205 = assay: Growth inhibition of human COLO205 cells after 48 hrs by sulforhodamine B assay; conditions: COLO 205, 48 h; procedure, shortened: as §1
MCF7 = assay: Anticancer activity against human MCF7 cells assessed as cell growth at 100 uM after 48 hrs by sulforhodamine B assay; conditions: MCF7, 48 h, read-out: Activity
A549 = assay: Growth inhibition of human A549 cells after 48 hrs by sulforhodamine B assay; conditions: A549, 48 h; procedure, shortened: as §1
[1] = Growth inhibition of human […] cells after 48 hrs by sulforhodamine B assay; procedure, shortened: as §1
786-0 = assay: Growth inhibition of human 786-0 cells after 48 hrs by sulforhodamine B assay; conditions: 786-0, 48 h; procedure, shortened: as §1
KM12 = assay: Growth inhibition of human KM12 cells after 48 hrs by sulforhodamine B assay; conditions: KM12, 48 h; procedure, shortened: as §1
SF-295 = assay: Growth inhibition of human SF295 cells after 48 hrs by sulforhodamine B assay; conditions: SF-295, 48 h; procedure, shortened: as §1
U-251 = assay: Growth inhibition of human U251 cells after 48 hrs by sulforhodamine B assay; conditions: U-251, 48 h
Procedure, shortened: (§2)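 Run in the NCI 60-human-tumour-cell-line panel, tested over a 5-log dose range. Dose–response curves gave three values per cell line, each as a log10 molar concentration: GI50 (50% inhibition of net cell growth), TGI (total inhibition of net growth) and LC50 (50% net cell death). The mean graph midpoint is the arithmetic mean over all lines, with insensitive lines entered at the highest concentration tested.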

CAKI-1 = assay: Growth inhibition of human Caki1 cells after 48 hrs by sulforhodamine B assay; conditions: CAKI-1, 48 h; procedure, shortened: as §1
MDA-MB-231 = assay: Growth inhibition of human MDA-MB-231 cells after 48 hrs by sulforhodamine B assay; conditions: MDA-MB-231, 48 h; procedure, shortened: as §1
MDA-MB-435 = assay: Growth inhibition of human MDA-MB-435 cells after 48 hrs by sulforhodamine B assay; conditions: MDA-MB-435, 48 h; procedure, shortened: as §1
PC-3 = assay: Growth inhibition of human PC3 cells after 48 hrs by sulforhodamine B assay; conditions: PC-3, 48 h; procedure, shortened: as §1
OVCAR-8 = assay: Growth inhibition of human OVCAR8 cells after 48 hrs by sulforhodamine B assay; conditions: OVCAR-8, 48 h; procedure, shortened: as §1
SK-OV-3 = assay: Growth inhibition of human SKOV3 cells after 48 hrs by sulforhodamine B assay; conditions: SK-OV-3, 48 h; procedure, shortened: as §1
LOX IMVI = assay: Growth inhibition of human LOXIMVI cells after 48 hrs by sulforhodamine B assay; procedure, shortened: as §1
SW-620 = assay: Growth inhibition of human SW620 cells after 48 hrs by sulforhodamine B assay; conditions: SW-620, 48 h; procedure, shortened: as §2
[2] = Growth inhibition of human Hs 578T cells after 48 hrs by sulforhodamine B assay; procedure, shortened: as §1
SF-268 = assay: Anticancer activity against human SF268 cells assessed as cell growth at 100 uM after 48 hrs by sulforhodamine B assay; conditions: SF-268, 48 h, read-out: Activity
TK-10 = assay: Growth inhibition of human TK10 cells after 48 hrs by sulforhodamine B assay; conditions: TK-10, 48 h; procedure, shortened: as §2
SR = assay: Growth inhibition of human SR cells after 48 hrs by sulforhodamine B assay; procedure, shortened: as §2
NCI-H460 = assay: Growth inhibition of human NCI-H460 cells after 48 hrs by sulforhodamine B assay; conditions: NCI-H460, 48 h; procedure, shortened: as §1
NCI/ADR-RES = assay: Growth inhibition of human NCI/ADR-RES cells after 48 hrs by sulforhodamine B assay; procedure, shortened: as §1
HCT-116 = assay: Growth inhibition of human HCT116 cells after 48 hrs by sulforhodamine B assay; conditions: HCT-116, 48 h; procedure, shortened: as §1
OVCAR-5 = assay: Growth inhibition of human OVCAR5 cells after 48 hrs by sulforhodamine B assay; conditions: OVCAR-5, 48 h; procedure, shortened: as §1
SNB-19 = assay: Growth inhibition of human SNB19 cells after 48 hrs by sulforhodamine B assay; conditions: SNB-19, 48 h; procedure, shortened: as §2
[3] = read-out: pLC50 (the source's name) (converted)

Nc1cc(N)c2nc(-c3ccccc3)c(Sc3ccc(Cl)c(Cl)c3)nc2c1
GI50 (RXF 393): 12.3 µM
CC50 (RXF 393; [3]): 60.3 µM
TGI (RXF 393; read-out: pTGI (converted)): 26.9 µM
GI50 (DU-145): 1.51 µM
CC50 (DU-145; [3]): 9.77 µM
TGI (DU-145; read-out: pTGI (converted)): 3.8 µM
GI50 (M14): 32.4 µM
CC50 (M14; [3]): > 100 µM
TGI (M14; read-out: pTGI (converted)): > 100 µM
GI50 (NCI-H23): 12.6 µM
LC50 (50% net cell kill concentration) (NCI-H23): 95.5 µM
TGI (NCI-H23; read-out: pTGI (converted)): 34.7 µM
GI50 (COLO 205): 10.7 µM
LC50 (50% net cell kill) (COLO 205): > 100 µM
TGI (COLO 205; read-out: pTGI (converted)): 33.9 µM
growth at 100 µM (MCF7): 12%
GI50 (A549): 13.5 µM
LC50 (A549): > 100 µM
TGI (A549; read-out: pTGI (converted)): 52.5 µM
GI50 [1]: 3.8 µM
LC50 [1]: > 100 µM
TGI ([1]; read-out: pTGI (converted)): 31.6 µM
GI50 (786-0): 23.4 µM
CC50 (786-0; [3]): > 100 µM
TGI (786-0; read-out: pTGI (converted)): 61.7 µM
GI50 (KM12): 11.2 µM
LC50 (50% net cell kill) (KM12): > 100 µM
TGI (KM12; read-out: pTGI (converted)): > 100 µM
GI50 (SF-295): 17.8 µM
LC50 (50% net cell kill) (SF-295): > 100 µM
TGI (SF-295; read-out: pTGI (converted)): 60.3 µM
GI50 (U-251): 10.2 µM
LC50 (50% net cell kill) (U-251): > 100 µM
TGI (U-251; read-out: pTGI (converted)): > 100 µM
GI50 (CAKI-1): 15.1 µM
CC50 (CAKI-1; [3]): 89.1 µM
TGI (CAKI-1; read-out: pTGI (converted)): 37.2 µM
GI50 (MDA-MB-231): 16.6 µM
CC50 (MDA-MB-231; [3]): > 100 µM
TGI (MDA-MB-231; read-out: pTGI (converted)): 53.7 µM
GI50 (MDA-MB-435): 18.2 µM
CC50 (MDA-MB-435; [3]): > 100 µM
TGI (MDA-MB-435; read-out: pTGI (converted)): 60.3 µM
GI50 (PC-3): 3.47 µM
CC50 (PC-3; [3]): > 100 µM
TGI (PC-3; read-out: pTGI (converted)): 15.5 µM
GI50 (OVCAR-8): 24.5 µM
CC50 (OVCAR-8; [3]): > 100 µM
TGI (OVCAR-8; read-out: pTGI (converted)): > 100 µM
GI50 (SK-OV-3): 14.8 µM
CC50 (SK-OV-3; [3]): > 100 µM
TGI (SK-OV-3; read-out: pTGI (converted)): 39.8 µM
GI50 (LOX IMVI): 7.41 µM
LC50 (LOX IMVI): 72.4 µM
TGI (LOX IMVI; read-out: pTGI (converted)): 24.5 µM
GI50 (SW-620): 20.9 µM
CC50 (SW-620; [3]): > 100 µM
TGI (SW-620; read-out: pTGI (converted)): 83.2 µM
GI50 [2]: 30.2 µM
CC50 [2, 3]: > 100 µM
TGI ([2]; read-out: pTGI (converted)): > 100 µM
growth at 100 µM (SF-268): 11%
GI50 (TK-10): 5.89 µM
CC50 (TK-10; [3]): 53.7 µM
TGI (TK-10; read-out: pTGI (converted)): 20 µM
GI50 (SR): 4.68 µM
LC50 (concentration giving 50% net cell death) (SR): > 100 µM
TGI (SR; read-out: pTGI (converted)): 35.5 µM
GI50 (NCI-H460): 10.5 µM
LC50 (50% net cell kill) (NCI-H460): > 100 µM
TGI (NCI-H460; read-out: pTGI (converted)): 33.9 µM
GI50 (NCI/ADR-RES): 19.1 µM
CC50 (NCI/ADR-RES; [3]): > 100 µM
TGI (NCI/ADR-RES; read-out: pTGI (converted)): 60.3 µM
GI50 (HCT-116): 9.33 µM
LC50 (concentration causing 50% net cell death) (HCT-116): > 100 µM
TGI (HCT-116; read-out: pTGI (converted)): 47.9 µM
GI50 (OVCAR-5): 38.9 µM
CC50 (OVCAR-5; [3]): 91.2 µM
TGI (OVCAR-5; read-out: pTGI (converted)): 58.9 µM
GI50 (SNB-19): 17 µM
LC50 (SNB-19): > 100 µM
TGI (SNB-19; read-out: pTGI (converted)): 57.5 µM

Source: ChEMBL document CHEMBL1137710, “Synthesis and in vitro antitumor activity of new quinoxaline derivatives” (2009)
